Assays:
[1] = Prodrug conversion in human P493B cells suspended in human plasma assessed as (S)-isopropyl 2-amino-6-diazo-5-oxohexanoate formation measured after 1 hr by HRMS analysis; type: ADME, cell-based
Outline: (§1)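 Metabolite identification: compound was incubated 1 h with 10 million P493B cells suspended in 1 mL human plasma. Cell pellets were collected and metabolites identified by HRMS.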

[2] = Drug level in human P493B cells suspended in human plasma assessed as tumor cell to plasma ratio by measuring 6-diazo-5-oxo-L-norleucine formation at 20 uM measured after 1 hr by LC-MS/MS analysis; type: ADME, cell-based
Outline: (§2)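 Cells were grown in RPMI 1640 with 10% FBS, washed in DPBS and resuspended in human plasma at 10 million cells/mL. After 5 min preincubation at 37 °C, compound was added at 20 µM final for 1 h. The mix was centrifuged at 10 000g and the washed pellet and plasma were quantified separately. DON was read by LC-MS/MS after dabsyl chloride derivatisation, intact prodrug directly. Standard curves were made in naive cells or plasma.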

[3] = Stability in swine plasma assessed as parent compound remaining at 20 uM measured after 1 hr by LC-MS/MS analysis; conditions: Sus scrofa, pig
[4] = Stability in mouse plasma assessed as parent compound remaining at 20 uM measured after 1 hr by LC-MS/MS analysis
[5] = Drug level in human P493B cells suspended in human plasma assessed as tumor cell to plasma ratio by measuring 6-diazo-5-oxo-L-norleucine formation at 20 uM measured after 1 hr by LC-MS/MS analysis relative to 6-diazo-5-oxo-L-norleucine alone; type: ADME, cell-based; outline: as §2
[6] = Stability in human plasma assessed as parent compound remaining at 20 uM measured after 1 hr by LC-MS/MS analysis
[7] = Prodrug conversion in human P493B cells suspended in human plasma assessed as 6-diazo-5-oxo-L-norleucine formation at 20 uM measured after 1 hr by LC-MS/MS analysis; type: ADME, cell-based; outline: as §2
[8] = Stability in human plasma suspended with human P493B cells at 20 uM measured after 1 hr by LC-MS/MS analysis; type: ADME, cell-free; outline: as §2
[9] = Stability in swine jejunum assessed as parent compound remaining at 20 uM measured after 1 hr by LC-MS/MS analysis; type: ADME, tissue-based, Sus scrofa; conditions: pig
Outline: (§3)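 Washed swine jejunum was diluted 10-fold in 0.1 M potassium phosphate buffer and probe-sonicated. Prodrug was spiked at 20 µM final and incubated 1 h at 37 °C with orbital shaking. Triplicate quench in acetonitrile with losartan internal standard. Percent parent remaining by LC-MS/MS peak-area ratio.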

[10] = Stability in swine liver homogenates assessed as parent compound remaining at 20 uM measured after 1 hr by LC-MS/MS analysis; conditions: Sus scrofa, pig, tissue homogenate
[11] = Prodrug conversion in human P493B cells suspended in human plasma assessed as 6-diazo-5-oxo-L-norleucine formation measured after 1 hr by HRMS analysis; type: ADME, cell-based; outline: as §1
[12] = Stability in swine jejunum at 20 uM measured after 1 hr by LC-MS/MS analysis; type: ADME, tissue-based, Sus scrofa; conditions: pig; outline: as §3
[13] = Drug level in human P493B cells suspended in human plasma assessed as tumor cell to plasma ratio at 20 uM measured after 1 hr by LC-MS/MS analysis; type: ADME, cell-based
Outline: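 P493B cells grown in RPMI 1640 with 10% FBS, then suspended in human plasma at 10 million cells/mL. Suspension preincubated 5 min at 37 °C, dosed to a final 20 μM, held 1 h at 37 °C, then spun to separate cells from plasma. DON and intact prodrug in pellet and plasma measured by LC-MS/MS; for DON, after dabsyl chloride derivatization. Ratio = cell DON/plasma DON.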

[14] = (§4) Antiproliferative activity against human P493B cells measured after 72 hrs by CellTiter 96 aqueous one solution cell proliferation assay; type: functional, cell-based
Outline: (§5)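 P493B lymphoma cells seeded at 20 000 cells/well in growth medium. DMSO stocks added as a 1:10 serial dilution, final 0.2% DMSO. Cells grown 72 h with compound, then given CellTiter 96 AQueous reagent for 2 h and read by absorbance at 490 nm. EC50 obtained by nonlinear regression of log-transformed data.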

Homo sapiens = organism: Homo sapiens; assay: as §4; type: functional, cell-based; outline: as §5

Stability [3] [%]	Stability [4] [%]	Stability [6] [%]	Stability [9] [%]	Stability [10] [%]	Stability [12]	SMILES	also measured
85	1	95				CC(=O)NCCCC[C@H](NC(=O)OC(C)(C)C)C(=O)N[C@@H](CCC(=O)C=[N+]=[N-])C(=O)OC(C)C	Ratio [2]: 13; fold change (FC) [5]: 32; Drug metabolism [7]: Metabolite_Detected; Stability [8]: Stable
98	0	94	> 50	40		CC(=O)NCCCC[C@H](NC(=O)Cc1c[nH]c2ccccc12)C(=O)N[C@@H](CCC(=O)C=[N+]=[N-])C(=O)OC(C)C	
91	0	95	> 50			CCCCCCCC(=O)N[C@@H](CCCCNC(C)=O)C(=O)N[C@@H](CCC(=O)C=[N+]=[N-])C(=O)OC(C)C	
98	0	110	> 50	72		CC(=O)NCCCC[C@H](NC(=O)[C@@H]1Cc2ccccc2CN1C(C)=O)C(=O)N[C@@H](CCC(=O)C=[N+]=[N-])C(=O)OC(C)C	Ratio [2]: 46; fold change (FC) [5]: 115; Drug metabolism [7]: 0.12 µM; Stability [8]: Stable
62	0	95		0	Unstable	CC(=O)NCCCC[C@H](NC(=O)[C@@H]1Cc2ccccc2CN1)C(=O)N[C@@H](CCC(=O)C=[N+]=[N-])C(=O)OC(C)C	
78	2	93		19	Unstable	CC(=O)NCCCC[C@H](NC(=O)OCC1c2ccccc2-c2ccccc21)C(=O)N[C@@H](CCC(=O)C=[N+]=[N-])C(=O)OC(C)C	
75	0	102	> 50	67		CC(=O)NCCCC[C@H](NC(=O)[C@H](Cc1c[nH]c2ccccc12)NC(C)=O)C(=O)N[C@@H](CCC(=O)C=[N+]=[N-])C(=O)OC(C)C	Ratio [2]: 11; fold change (FC) [5]: 30; Drug metabolism [7]: Metabolite_Detected; Stability [8]: Stable

Second part, the compound before the results:

SMILES	Stability [3] [%]	Stability [4] [%]	Stability [6] [%]	Stability [9] [%]	Stability [10] [%]	Stability [12]	also measured
CC(C)OC(=O)[C@H](CCC(=O)C=[N+]=[N-])NC(=O)[C@H](CCCCN)NC(=O)C12CC3CC(CC(C3)C1)C2							Drug metabolism [1]: Metabolite_Detected
CC(=O)NCCCC[C@H](NC(=O)OC12CC3CC(CC(C3)C1)C2)C(=O)N[C@@H](CCC(=O)C=[N+]=[N-])C(=O)OC(C)C	77	4	100	> 50			
CC(C)OC(=O)[C@@H](N)CCC(=O)C=[N+]=[N-]							Drug metabolism [11]: Metabolite_Detected
CCCCCCCCCCCCCCCC(=O)N[C@@H](CCCCNC(C)=O)C(=O)N[C@@H](CCC(=O)C=[N+]=[N-])C(=O)OC(C)C	88	30	84			Unstable	
CC(=O)NCCCC[C@H](NC(=O)[C@H](Cc1c[nH]c2ccccc12)NC(=O)C(C)(C)C)C(=O)N[C@@H](CCC(=O)C=[N+]=[N-])C(=O)OC(C)C	95	0	88			Unstable	
[N-]=[N+]=CC(=O)CC[C@H](N)C(=O)O [6-DIAZO-5-OXO-L-NORLEUCINE]							Ratio [13]: 0.4; EC50 [14]: 10 µM; Activity (Homo sapiens): Dose-dependent effect
CC(=O)NCCCC[C@H](NC(=O)[C@@H](N)Cc1c[nH]c2ccccc12)C(=O)N[C@@H](CCC(=O)C=[N+]=[N-])C(=O)OC(C)C	19	0	7		0	Unstable	

From ChEMBL document CHEMBL4340525, “Tumor-Targeted Delivery of 6-Diazo-5-oxo-l-norleucine (DON) Using Substituted Acetylated Lysine Prodrugs” (J Med Chem, 2019)
